Published values from different studies.
Compare with care: the assays were run in different laboratories.
rep main protease: Replicase polyprotein 1ab, main protease (rep, Severe acute respiratory syndrome-related coronavirus, UniProt P0C6X7)
Melanocortin receptor 5: Melanocortin receptor 5 (Mus musculus, UniProt P41149)

`O=C(O)[C@H]1O[C@@H](Oc2cc3oc(-c4ccccc4)cc(=O)c3c(O)c2O)[C@H](O)[C@@H](O)[C@@H]1O` has an IC50 of 101 µM (rep main protease; enzyme activity; inhibitor).
`CN[C@]1(c2ccccc2Cl)CCCCC1=O` has a Kd of 42 µM (Ferritin light chain (FTL, Equus caballus, UniProt P02791); cell-free assay; fluorescence).
For `C[C@@H]1NC(=O)[C@H](CC(N)=O)NC(=O)[C@H](Cc2ccccc2)NC(=O)[C@H](Cc2cccc3ccccc23)NC(=O)[C@H](CCCNC(=N)N)NC(=O)[C@@H]2CCCN2C(=O)[C@H]2CCCN2C(=O)[C@H](Cc2ccccc2)NC1=O`, the EC50 was greater than 100 µM (Melanocortin receptor 5; reporter gene; agonist).
For `[Hg+2]`, the Ki was 0.5 µM (rep main protease; enzyme activity; inhibitor).
`CN1CCC(C(c2ccccc2)c2ccccc2)CC1` gave a Ki of 0.0251 µM (Histamine H1 receptor (HRH1, Homo sapiens, UniProt P35367); cell-free assay; radioligand).
`O=C1c2c(O)cc(O)cc2O[C@H](c2cc(O)c(O)c(O)c2)[C@H]1O` has an IC50 of 4.58 µM (rep main protease; enzyme activity; inhibitor).
For `C[C@@H]1NC(=O)[C@H](CCCN)NC(=O)[C@H](Cc2ccccc2)NC(=O)[C@H](Cc2ccccc2)NC(=O)[C@H](CCCNC(=N)N)NC(=O)[C@@H]2CCCN2C(=O)[C@H]2CCCN2C(=O)[C@H](Cc2ccccc2)NC1=O`, the EC50 was greater than 100 µM (Melanocortin receptor 5; reporter gene; agonist).
`Clc1cccc(N2CCNCC2)c1Cl` has a Ki of greater than 63.1 µM (Muscarinic acetylcholine receptor M4 (CHRM4, Homo sapiens, UniProt P08173); ligand displacement; radioligand; cell membranes).
With `COc1ccc(-c2nsc(NC(=O)[C@@H]3C[C@H]3C)c2C)cc1` the IC50 was 0.0089 µM (Metabotropic glutamate receptor 1 (GRM1, Homo sapiens, UniProt Q13255); calcium signal; antagonist).
